Experimental data reported in article PMC2975065 (Journal of molecular biology, 2010).
Where two headings read alike, the source gives them in different places.

Legend:
[1] = target: DiscI (Discoidin I, isoform A) (Dictyostelium discoideum, UniProt P02886, S2A); test: Isothermal titration microcalorimetry; type: binding; conditions: ITC; for n (stoichiometry, fitted): n fitted to the curve for high affinity ligands
[2] = target: T1, DiscII (Discoidin II) (Dictyostelium discoideum, UniProt P42530); test: Isothermal titration microcalorimetry; type: binding; conditions: for -TΔS / -ΔG / -ΔH: DiscII, ITC, 25 °C, ligands marked c only one experiment
T1 sequence (P42530 1-257): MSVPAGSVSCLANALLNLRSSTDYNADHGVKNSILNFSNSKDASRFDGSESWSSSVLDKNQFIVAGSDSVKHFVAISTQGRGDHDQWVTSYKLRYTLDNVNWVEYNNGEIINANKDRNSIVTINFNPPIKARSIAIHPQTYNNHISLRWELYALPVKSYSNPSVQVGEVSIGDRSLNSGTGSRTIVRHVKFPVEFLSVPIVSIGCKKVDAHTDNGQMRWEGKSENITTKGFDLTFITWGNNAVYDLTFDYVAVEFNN
Method in brief: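 Run on a VP-ITC at 25 °C in 20 mM Tris-HCl pH 7.5, 150 mM NaCl, with sugar and protein in the same buffer. Thirty 10 μL injections of 2–40 mM sugar, 5 min apart, went into 0.15 mM lectin in the cell, stirred at 310 rpm. Sugar-into-buffer controls were run. Data were fitted to a single-site model giving Ka and ΔH (n fixed at 1 for weak ligands), with ΔG and ΔS derived. Runs were at least duplicated, or single where material was short.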

[3] = target: DiscI (Discoidin I) (Dictyostelium discoideum, UniProt P02886, S2A); test: Glycan microarray analysis of Alexa 488-labelled DiscI; type: binding; conditions: DiscI at 0.04 μg ml^-1; printed glycan arrays version 3.1
Sequence of DiscI (Discoidin I) (P02886 whole entry S2A): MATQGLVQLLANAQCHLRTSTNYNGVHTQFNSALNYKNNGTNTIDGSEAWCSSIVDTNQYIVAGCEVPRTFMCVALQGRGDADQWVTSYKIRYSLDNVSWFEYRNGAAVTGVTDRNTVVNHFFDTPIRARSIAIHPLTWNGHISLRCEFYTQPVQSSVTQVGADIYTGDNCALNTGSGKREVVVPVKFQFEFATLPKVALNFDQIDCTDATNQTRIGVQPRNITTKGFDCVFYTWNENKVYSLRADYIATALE

[4] = target: T1, DiscII (Discoidin II); conditions: ITC, taken from ref [29]; cited from earlier work
[5] = target: T1, DiscII (Discoidin II); test: Glycan microarray analysis of Alexa 488-labelled DiscII; type: binding; conditions: DiscII at 0.5 μg ml^-1; printed glycan arrays version 3.1
Method in brief: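 Recombinant protein labelled with Alexa Fluor 488-TFP following the maker's protocol, then desalted on a polyacrylamide column. Screened on the Consortium for Functional Glycomics printed array v3.1 by the standard procedure, over 0.01–200 μg ml^-1 lectin. Binding read as fluorescence intensity.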

[6] = KD, 20 mM Tris-HCl pH 7.5, 150 mM NaCl, 25 °C, averaged over two or three experiments
[7] = 20 mM Tris-HCl pH 7.5, 150 mM NaCl, 25 °C, averaged over two or three experiments

Sequence of DiscI (Discoidin I, isoform A) (P02886 whole entry S2A, canonical isoform): as the sequence (P02886 whole entry S2A) above

Compound	-TΔS ([1]; 25 °C) [kcal/mol]	-ΔG ([1]; 25 °C) [kcal/mol]	-ΔH ([1]; 25 °C) [kcal/mol]	Kd [1, 6] [mM]	Kd ([1]; Kd) [mM]	Kd [2] [mM]	-TΔS [2] [kcal/mol]	-ΔG [2] [kcal/mol]	binding on glycan array (fluorescence intensity, in words) [3]	Kd [1, 7] [mM]	also measured
CC(=O)N[C@H]1[C@H](O[C@H]2[C@@H](O)[C@@H](CO)OC(O)[C@@H]2O)O[C@H](CO)[C@H](O)[C@@H]1O (stereo partly drawn) [GalNAcβ1-3Gal]	6.886 ± 0.669	5.86 ± 0.072	12.7 ± 0.693	0.0494 ± 0.0015	~0.05	1.11	6.88	4.02	less strongly	–	increase in DiscI affinity when compared to GalNAc monosaccharide [1]: tenfold increase; n (stoichiometry, fitted) [1]: 0.81 ± 0.01; -ΔH [2]: 10.9 kcal/mol
O=C[C@H](O)[C@@H](O)[C@@H](O)[C@H](O)CO [Galactose, galactose]	4.09 ± 1.79	3.3 ± 0.024	7.41 ± 1.77	3.77 ± 0.2	3 to 4	–	–	–	–	–	–
CC(=O)NC1C(OC2C(O)C(CO)OC(O)C2NC(C)=O)OC(CO)C(O)C1O (stereo not drawn) [GlcNAcβ1-3GalNAc (n° 159), GlcNAcβ1-3GalNAc]	–	–	–	–	–	–	–	–	binds	–	–
CC(=O)N[C@H]1C(O)O[C@H](CO)[C@H](O)[C@@H]1O (mixture of isomers) [GalNAc, N-acetylgalactosamine]	3.18 ± 1.43	4.78 ± 0.048	7.98 ± 1.39	–	–	–	–	–	–	0.302 ± 0.027	Kd [1]: 0.3 mM; -TΔS [4]: 0.837 kcal/mol; -ΔG [4]: 4.02 kcal/mol; -ΔH [4]: 4.85 kcal/mol; Kd [4]: 1.11 mM
CC(=O)N[C@H]1C(O)O[C@H](CO)[C@@H](O[C@@H]2O[C@H](CO)[C@H](O)[C@H](O)[C@H]2O)[C@@H]1O (stereo partly drawn) [Gal1β1-4GlcNAc (LacNAc), Galβ1-4GlcNAc]	5.57 ± 0.478	3.59 ± 0.048	9.18 ± 0.526	2.39 ± 0.17	–	1.22 ± 0.023	4.9 ± 0.096	3.99 ± 0.12	–	–	Kd (in words) [1]: millimolar range
COC1OC(CO)C(O)C(O)C1O (stereo not drawn) [βMeGalactoside, β–Methyl-galactoside]	6.19 ± 0.526	3.44 ± 0.048	9.63 ± 0.574	–	–	–	–	–	–	2.96 ± 0.27	-TΔS [4]: 1.6 kcal/mol; -ΔG [4]: 4.16 kcal/mol; -ΔH [4]: 5.81 kcal/mol; Kd [4]: 0.952 mM
CC(=O)N[C@H]1C(O)O[C@H](CO)[C@H](O)[C@@H]1O[C@@H]1O[C@H](CO)[C@H](O)[C@H](O)[C@H]1O (stereo partly drawn) [Gal1β-3GalNAc, Galβ1-3GalNAc]	4.66 ± 0.359	6.24 ± 0.096	10.9 ± 0.263	0.0272 ± 0.0046	0.027	1.38	6.21	3.9	binds	–	increase in DiscI affinity when compared to GalNAc monosaccharide [1]: tenfold increase; n (stoichiometry, fitted) [1]: 1.03± 0.01; -ΔH [2]: 10.1 kcal/mol
CO[C@H]1O[C@H](CO)[C@H](O)[C@H](O)[C@H]1O [αMeGalactoside]	7.29 ± 1.46	2.82 ± 0.048	10.1 ± 1.41	–	–	–	–	–	–	8.39 ± 0.7	–
CC(=O)N[C@H]1[C@H](OC[C@H]2OC(O)[C@H](NC(C)=O)[C@@H](O)[C@H]2O)O[C@H](CO)[C@@H](O[C@@H]2O[C@H](CO)[C@H](O)[C@H](O)[C@H]2O)[C@@H]1O (stereo partly drawn) [Galβ1-4GlcNAcβ1-6GalNAc (n° 149), Galβ1-4GlcNAcβ1-6GalNAc]	–	–	–	–	–	–	–	–	–	–	binding on glycan array (fluorescence intensity, in words) [5]: highest affinity
